# Assay results from PMC4847003 (International Journal for Parasitology: Drugs and Drug …, 2015).
# Structures can show the parent of a compound that is named as a salt. Where two headings read alike, the source gives them in different places.
# What was measured:
# 3T3 host cells = assay: Host cell number in the same well of the amastigote image-based assay; set-up: species or system mouse; details: for SI (3T3): 3T3 IC50 or highest dose tested / amastigote IC50
# [1] = as above; set-up: species or system mouse; details: mouse, 3T3 host cells infected with T. cruzi
# HEK293 cells = assay: HEK293 viability assay; assay type: cell-based, human; details: for IC50: read-out: IC50 HEK293 (μM ± SD); for Selectivity (SI) of T. cruzi amastigotes to HEK293 cells: based on solid samples
# 3T3 cells = assay: Activity against sub-confluent 3T3 cells; assay type: cell-based, mouse; details: at 73 μM, seeding density of 1000 cells per well
# Procedure, shortened: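 3T3 cells seeded at 1000 to 62 cells/well in collagen-coated 384-well plates and grown 48 h. Wells were washed twice and refilled with growth medium. A test-compound dose series was added in duplicate per density, with 30 μM puromycin (positive) and 0.37% DMSO (negative) controls. After a further 48 h, 70 μM final resazurin was added. […] Averaged over duplicate experiments.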
# [2] = test system: Trypanosoma cruzi amastigotes; assay: Image-based T. cruzi amastigote assay in 3T3 fibroblasts, 48 h compound exposure; assay type: cell-based, Trypanosoma cruzi Tulahuen strain; details: Fibroblast
# [3] = test system: Tulahuen strain parasites in U2OS cells; details: 96 h treatment, high concentrations; ref Moraes et al., 2014; cited from earlier work
# Y strain infection = details: ref Moraes et al., 2014, cited from earlier work
# T. cruzi amastigotes = assay: Residual amastigotes following compound treatment, 48 and 72 h image-based assay; assay type: cell-based, Trypanosoma cruzi Tulahuen strain; details: for IC50 / Emax at 18 µM: Trypanosoma cruzi; for IC50: read-out: IC50 value against T. cruzi amastigotes; for Emax at 18 µM: read-out: % of infections removed at Emax concentration
# Procedure, shortened: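 3T3 fibroblasts seeded at 1 × 10³ cells/well in collagen-coated 384-well plates, then infected with T. cruzi trypomastigotes. Free parasites were washed off with PBS after 24 h. Test compound was given as a dose series, pre-diluted 1:21 in water, for 48 or 72 h. Cells were fixed in 4% paraformaldehyde and stained with Hoechst in 0.1% Triton X-100. Residual intracellular spots at the Emax concentration were scored, including by eye.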
# T. cruzi trypomastigotes = assay: Trypomastigote viability assay; assay type: cell-based, Trypanosoma cruzi Tulahuen strain; details: for activity against the trypomastigote: Malaria Box retest; for IC50: read-out: IC50 T. cruzi Trypomastigote (μM ± SD)
# [4] = read-out: IC50 value against T. cruzi amastigotes, Malaria Box primary screening
# [5] = read-out: T. cruzi amastigote IC50 (μM ± SD), Malaria Box sample stored in 100% DMSO, two independent experiments
# [6] = read-out: 3T3 % activity highest dose, at 9.2 μM, DMSO sample
# [7] = solid sample, 48 h, 2 independent experiments
# [8] = Trypanosoma cruzi, read-out: T. cruzi Trypomastigote % activity at highest dose
smiles,measurement,setting,value
"Cc1cc(C2CCCCC2)n(O)c(=O)c1 [Ciclopirox Olamine, ciclopirox olamine]",SI (3T3),3T3 host cells; library DMSO stock,>3.54
same,SI (3T3),3T3 host cells; solid sample,> 35.0
same,activity at 19 µM,"3T3 host cells; Mus musculus, read-out: Host % activity at highest dose",53%
same,"cytotoxicity at 48 h, 136.5 µM",[1],42%
same,IC50,"HEK293 cells; Homo sapiens, HEK293, 48 h",1.4 ± 1.07 µM
same,Selectivity index (SI) to HEK293 cells,"HEK293 cells; Table 2 footnote a, solid sample",0.36
same,activity against 3T3 cells,3T3 cells,38%
CCOc1cccc2sc(N(Cc3cccnc3)C(=O)C3CCCCC3)nc12 [MMV001230],SI (3T3),3T3 host cells; based on solid samples,> 87.26
same,Selectivity (SI) of T. cruzi amastigotes to HEK293 cells,HEK293 cells,> 94.52
"COc1ccc(C[C@H](N)C(=O)N[C@H]2[C@@H](O)[C@H](n3cnc4c(N(C)C)ncnc43)O[C@@H]2CO)cc1 [Puromycin, puromycin]",IC50,[2]; [4],2.35 µM
same,IC50,[2]; [5],2.54 ± 0.13 µM
same,SI (3T3),3T3 host cells; based on solid samples,1.48
same,SI (3T3),3T3 host cells; library DMSO stock,0.97
same,SI (3T3),3T3 host cells; solid sample,1.75
same,IC50,"3T3 host cells; Mus musculus, read-out: Host IC50 ± stdev, 3T3, run of library DMSO retest",3040 ± 520 nM
same,IC50,"3T3 host cells; Mus musculus, read-out: Host IC50 ± stdev, 3T3, run of solid sample retest",2760 ± 690 nM
same,IC50,"HEK293 cells; Homo sapiens, HEK293, 48 h",0.28 ± 0.04 µM
same,Selectivity (SI) of T. cruzi amastigotes to HEK293 cells,HEK293 cells,0.12
"CC[C@@H]([C@H](C)O)n1ncn(-c2ccc(N3CCN(c4ccc(OC[C@@H]5CO[C@@](Cn6cncn6)(c6ccc(F)cc6F)C5)cc4)CC3)cc2)c1=O [posaconazole, reference compound]",parasites reduced by,[3],93%
same,reduction of Y strain infection,Y strain infection; 72 h exposure,84%
same,reduction of Y strain infection,Y strain infection; exposure to 80 nM for 48 h,approximately 60%
same,residual amastigotes at the Emax concentration,"T. cruzi amastigotes; Emax of 50 nM, 48 and 72 h (Figure S5)",presence of a small number of amastigotes could be seen
same,IC50,T. cruzi amastigotes; 48 h,6 ± 0.6 nM
same,IC50,T. cruzi amastigotes; 72 h,4.9 ± 3.6 nM
O=C(NC(c1ccccc1)c1ccc2cccnc2c1O)c1ccccc1 (stereo not drawn) [MMV666080],SI (3T3),3T3 host cells; based on solid samples,> 25.77
same,cytotoxicity,3T3 host cells; [6],40%
same,cytotoxicity,"3T3 host cells; read-out: 3T3 % activity highest dose, at 36.6 μM, solid sample",34%
same,activity / cytotoxicity against HEK293 cells,HEK293 cells,active against HEK293 cells
same,IC50,HEK293 cells; [7],2.88 ± 0.9 µM
same,activity against the trypomastigote,T. cruzi trypomastigotes,active against the trypomastigote life cycle form
same,IC50,T. cruzi trypomastigotes; Malaria Box DMSO sample,0.9 ± 0.06 µM
same,IC50,T. cruzi trypomastigotes; Malaria Box solid sample,0.52 ± 0.04 µM
"CC1CS(=O)(=O)CCN1/N=C/c1ccc([N+](=O)[O-])o1 (stereo not drawn) [Nifurtimox, nifurtimox]",IC50,[2]; [4],0.764 µM
same,IC50,[2]; [5],0.59 ± 0.1 µM
same,SI (3T3),3T3 host cells; based on solid samples,> 231.8
same,SI (3T3),3T3 host cells; solid sample,>157.41
same,activity against host cells,3T3 host cells; Malaria Box primary screening,no corresponding activity against host cells
same,"cytotoxicity at 48 h, 153.1 µM",[1],32%
same,Selectivity (SI) of T. cruzi amastigotes to HEK293 cells,HEK293 cells,> 251.1
"CC[C@@]1(O)C(=O)OCc2c1cc1n(c2=O)Cc2cc3ccccc3nc2-1 [Camptothecin, camptothecin]",SI (3T3),3T3 host cells; library DMSO stock,>49.41
same,SI (3T3),3T3 host cells; solid sample,>55.56
same,"cytotoxicity at 48 h, 5 µM",[1],38%
same,"cytotoxicity at 48 h, 16.8 µM",[1],44%
"Clc1ccccc1C(c1ccccc1)(c1ccccc1)n1ccnc1 [Clotrimrazole HCl, clotrimazole, reference compound]",residual amastigotes at the Emax concentration,"T. cruzi amastigotes; 48 h incubation, 0.92 µM in Figure S3",amastigotes that appeared to remain
COc1ccc(C)c2sc(N(Cc3cccnc3)C(=O)c3ccc(C#N)cc3)nc12 [MMV001241],SI (3T3),3T3 host cells; based on solid samples,> 31.59
same,HEK293 % activity at highest dose,"HEK293 cells; at 79.4 μM, solid sample",44% at 79.4 μM
same,Selectivity (SI) of T. cruzi amastigotes to HEK293 cells,HEK293 cells,> 34.22
O=C(Nc1nc(-c2ccccn2)cs1)c1ccccc1Br [MMV665909],cytotoxicity,3T3 host cells; [6],35%
same,cytotoxicity,"3T3 host cells; read-out: 3T3 % activity highest dose, at 73.3 μM, solid sample",44%
same,IC50,HEK293 cells; [7],1.97 ± 0.65 µM
same,activity against the trypomastigote,T. cruzi trypomastigotes,active against the trypomastigote life cycle form
same,IC50,T. cruzi trypomastigotes; Malaria Box DMSO sample,1.08 ± 0.01 µM
same,IC50,T. cruzi trypomastigotes; Malaria Box solid sample,1.05 ± 0.13 µM
"CN(C)c1ccc(Nc2c3ccccc3nc3ccccc23)cc1 [STL088556, N′-(acridin-9-yl)-N,N-dimethylbenzene-1,4-diamine]",activity at 73 µM,[2]; read-out: T. cruzi amastigote % activity,62%
same,IC50,[2]; [5],2.37 ± 1.51 µM
same,"cytotoxicity at 48 h, 9.2 µM",[1],30%
same,"cytotoxicity at 48 h, 73.3 µM",[1],62%
same,activity at 79.4 µM,"HEK293 cells; Homo sapiens, HEK293, read-out: HEK293 % activity at highest dose",115%
same,inhibition at 10.9 µM,T. cruzi trypomastigotes; [8],65%
"COc1ccccc1N1CCN(C(CNS(=O)(=O)c2ccc(Cl)cc2)c2cccnc2)CC1 (stereo not drawn) [MMV665914, 4-chloro-N-(2-(4-(2-methoxyphenyl)piperazin-1-yl)-2-(pyridin-3yl)ethyl) benzene sulfonamide]",SI (3T3),3T3 host cells; based on solid samples,> 42.37
same,cytotoxicity,3T3 host cells; [6],25%
same,Selectivity (SI) of T. cruzi amastigotes to HEK293 cells,HEK293 cells,> 45.90
same,% of infections removed at Emax concentration,"T. cruzi amastigotes; 18 μM, 48 h incubation",97%
same,% of parasites removed at Emax concentration,"T. cruzi amastigotes; 18 μM, 72 h incubation",99%
"COc1c(C)c2c(c(O)c1C/C=C(\C)CCC(=O)[O-])C(=O)OC2.[Na+] [Sodium Mycophenolate, sodium mycophenolate]",SI (3T3),3T3 host cells; library DMSO stock,>19.11
same,cytotoxicity,"3T3 host cells; read-out: Host % activity at highest dose, 3T3, at 17.2 μM, library DMSO stock",30%
"COc1ccc2sc(N(Cc3cccnc3)C(=O)c3ccc(C#N)cc3)nc2c1 [MMV001239, 4-cyano-N-(5-methoxy-1,3-benzothiazol-2-yl)-N-(pyridin-3-ylmethyl)benzamide]",IC50,[2]; [5],0.86 ± 0.006 µM
same,cytotoxicity against 3T3 cells,3T3 host cells,no cytotoxicity detected
same,SI (3T3),3T3 host cells; based on solid samples,> 20.65
same,activity / cytotoxicity against HEK293 cells,HEK293 cells,no cytotoxicity detected
same,Selectivity (SI) of T. cruzi amastigotes to HEK293 cells,HEK293 cells,> 22.37
same,% of infections removed at Emax concentration,"T. cruzi amastigotes; 18 μM, 48 h incubation",Ninety
same,Emax at 18 µM,T. cruzi amastigotes; 48 h,90%
"Cc1[nH]c2ccccc2c(=O)c1CC=C(Cl)Cl [MMV665994, 3-(3,3-Dichloro-2-propen-1-yl)-2-methyl-4(1H)-quinolinone]",IC50,[2]; [5],0.66 ± 0.7 µM
same,SI (3T3),3T3 host cells; based on solid samples,> 59.59
same,Selectivity (SI) of T. cruzi amastigotes to HEK293 cells,HEK293 cells,> 64.55
same,inhibition at 87 µM,T. cruzi trypomastigotes; [8],52%
same,Emax at 18 µM,T. cruzi amastigotes; 48 h,97%
